From article PMC7141409 (Journal of biomolecular NMR, 2019)

B1: PPIB: petidyl-prolyl isomerase B from E. coli (Uniprot entry P23869) (protein, UniProt P23869 1-164, looked up)
Peptidyl-prolyl cis-trans …: MVTFHTNHGDIVIKTFDDKAPETVKNFLDYCREGFYNNTIFHRVINGFMIQGGGFEPGMKQKATKEPIKNEANNGLKNTRGTLAMARTQAPHSATAQFFINVVDNDFLNFSGESLQGWGYCVFAEVVDGMDVVDKIKGVATGRSGMHQDVPKEDVIIESVTVSE
B2: OsIAA11 P106L: OsIAA11 P106L mutation (directly adjacent to the W104-P105 peptide bond) (protein, UniProt Q75GK0 1-233, looked up, variant P106L)
Auxin-responsive protein IAA11: MAGLGFDETELRLGLPGAGELAARSSGKRGFAETIDLKLKLQPAAPAAVSGEEGAQEDKEDADAAAAAADEKMSMKRSASQSSVVTAEPDPDKPRAPKAQVVGWPLVRSFRKNVLAEKCKAAALVKVSMDGAPYLRKIDVAMYKSYPELSMAFQNMFTSFTIGKCGSHQQLKESNKLRDDLEYVPTYEDKDGDWMLVGDVPWEMFVESCKRLRIMKGSEAIGLAPRAVEKCKS

How the values were obtained:
[1] = Succinyl-Ala-Ala-Pro-Phe-NH-Mec; cited from earlier work
[2] = system: ^15N-OsIAA11^72−125 (W104-P105 peptide bond); test: Nzz-exchange: catalyzed cis-trans exchange of W104-P105; type: biochemical, rice
Procedure, shortened: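 15N-labeled OsIAA11 72–125 substrate (800μM) with 16μM enzyme (LRT2 mutant or homolog) in NMR buffer (50mM KCl, 20mM KPO4, 3mM TCEP, 5mM NaN3, 0.1% protease inhibitor cocktail, pH=6.67). Protein concentrations were set by A280 using theoretical extinction coefficients. Nzz-exchange spectra were processed to give the observed cis-trans exchange rate (kexobs) of the W104-P105 bond with uncertainties.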

[3] = system: E3 ubiquitin ligase SCF^TIR1; conditions: rice strain with OsIAA11 P106L; cited from earlier work
rice = rice strain with OsIAA11 P106L; cited from earlier work

| Molecule | kcat/Km relative to hCypA [1] | Nzz exchange crosspeaks / activity ([2]; 16μM enzyme, 800μM OsIAA11^72–125) | Nzz-measured kexobs ([2]; 1H-15N Nzz exchange, 16μM enzyme, 800μM OsIAA11^72–125, NMR buffer pH=6.67) | Activity relative to WT LRT2 on OsIAA11 ([2]; Nzz, % of WT LRT2 activity) | Proteasomal degradation [3] | Lateral root development (rice) |
| --- | --- | --- | --- | --- | --- | --- |
| B1 | more than an order of magnitude higher kcat/Km than hCypA | clear exchange crosspeaks | 0.37 ± 0.04 s⁻¹ | 60% |  |  |
| B2 |  |  |  |  | evades proteasomal degradation | no induction of lateral root development |
